Results taken from article PMC12238359 (Scientific Reports, 2025).

Columns and labels:
HDAC6 = target: T1, HDAC6 (Homo sapiens, UniProt Q9UBN7); assay: HDAC inhibitory assay, HDAC6; assay type: biochemical
T1 sequence (Q9UBN7 1-1215): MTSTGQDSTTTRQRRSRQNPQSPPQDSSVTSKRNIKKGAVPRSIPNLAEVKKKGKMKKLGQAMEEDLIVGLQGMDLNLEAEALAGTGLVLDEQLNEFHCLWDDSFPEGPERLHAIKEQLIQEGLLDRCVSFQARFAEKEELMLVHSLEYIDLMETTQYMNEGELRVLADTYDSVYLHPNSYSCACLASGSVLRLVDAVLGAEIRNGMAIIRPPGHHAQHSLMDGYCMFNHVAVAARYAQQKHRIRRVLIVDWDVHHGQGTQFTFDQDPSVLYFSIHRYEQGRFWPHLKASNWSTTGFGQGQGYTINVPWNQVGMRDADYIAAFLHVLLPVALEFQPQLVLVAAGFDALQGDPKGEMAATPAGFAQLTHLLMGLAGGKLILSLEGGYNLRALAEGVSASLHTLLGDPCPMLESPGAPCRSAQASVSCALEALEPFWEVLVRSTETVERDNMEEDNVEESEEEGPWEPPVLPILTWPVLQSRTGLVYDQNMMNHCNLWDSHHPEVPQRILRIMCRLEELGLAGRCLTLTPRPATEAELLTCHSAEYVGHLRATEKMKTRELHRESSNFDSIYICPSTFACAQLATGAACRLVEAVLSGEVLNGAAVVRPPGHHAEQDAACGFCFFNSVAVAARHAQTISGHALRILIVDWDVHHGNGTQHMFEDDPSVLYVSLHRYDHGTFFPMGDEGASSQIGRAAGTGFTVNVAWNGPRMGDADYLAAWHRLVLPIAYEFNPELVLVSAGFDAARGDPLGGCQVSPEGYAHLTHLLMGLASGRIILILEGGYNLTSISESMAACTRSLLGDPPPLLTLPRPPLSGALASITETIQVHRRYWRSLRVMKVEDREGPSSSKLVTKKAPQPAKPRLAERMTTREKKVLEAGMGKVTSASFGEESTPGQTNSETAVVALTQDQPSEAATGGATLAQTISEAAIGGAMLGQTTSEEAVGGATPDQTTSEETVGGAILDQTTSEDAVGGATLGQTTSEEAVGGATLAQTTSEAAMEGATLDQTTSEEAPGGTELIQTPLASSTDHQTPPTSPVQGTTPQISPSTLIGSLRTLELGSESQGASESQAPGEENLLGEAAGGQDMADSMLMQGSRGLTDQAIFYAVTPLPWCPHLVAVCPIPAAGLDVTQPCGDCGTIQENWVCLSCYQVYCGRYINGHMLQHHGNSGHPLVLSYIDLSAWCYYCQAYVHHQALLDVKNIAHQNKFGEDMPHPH

HepG2 = assay: In vitro anti-proliferation assay; assay type: cell-based
GSDME-N, Cl-caspase3 = assay: Western blot of pyroptosis markers; assay type: cell-based; details: HepG2, 24 h
Summary of the method: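 HepG2 cells were treated 24 h at the indicated concentrations, then lysed in RIPA with protease inhibitors (10 min on ice, 4 °C spin). Protein was measured by BCA, and equal amounts were boiled 5 min at 100 °C, run on 10–15% SDS-PAGE and transferred to PVDF. Membranes were blocked in 5% milk, probed with primaries overnight at 4 °C, then HRP secondary 1 h at room temperature. Detection was by ECL, with densitometry against β-actin; data are mean ± SD of three experiments.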

HepG2 cells [1] = assay: Reactive oxygen species; assay type: cell-based; details: HepG2, 24 h
HepG2 cells [2] = assay: Cell cycle analysis by flow cytometry; assay type: cell-based; details: HepG2, 0.5μM; for G2/M: control 25.34%; for S: control 32.99%; for G0/G1: control 41.67%
CDK4 and Cyclin D1 = assay: Western blot of cell cycle regulators; assay type: cell-based; details: HepG2, 24 h
Summary of the method: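 For the immunoblot, HepG2 cells were treated at several concentrations for 24 h and lysed in RIPA buffer with protease inhibitors. Equal BCA-quantified protein was boiled for 5 min and resolved on 10–15% SDS-PAGE, then transferred to PVDF. Blots were blocked in 5% milk, incubated with primary antibody overnight at 4 °C and HRP secondary for 1 h, and detected by ECL. Band densities were quantified, with β-actin as loading control.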

HepG2 cells [3] = assay: Lactate dehydrogenase; assay type: cell-based; details: HepG2, 24 h
Summary of the method: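 HepG2 cells were seeded at 1 × 10^4 per well and exposed to a range of test compound concentrations for 24 h. Culture supernatant was mixed with LDH detection reagent and kept 30 min in the dark at ambient temperature. OD was read at 490 nm, with each sample in triplicate.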

acetylated H3/H4 = assay: Western blot of acetylated histone levels in HepG2 cells; assay type: cell-based; details: HepG2, 0.2, 0.5 µM, 24 h
Summary of the method: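 HepG2 cells were exposed to the test compound for 24 h, then lysed in RIPA buffer with protease inhibitors (10 min on ice) and centrifuged at 4 °C. Protein was measured by BCA, and equal amounts were denatured at 100 °C for 5 min. Blots were run on 10–15% SDS-PAGE and transferred to PVDF. Anti-acetyl-H3 was used at 1:1000, overnight at 4 °C, then HRP secondary antibody for 1 h at room temperature, with ECL detection. Bands were quantified against β-actin; mean ± SD of three separate experiments.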

Cl-PARP, Cl-caspase 3 = assay: Western blot of apoptotic proteins; assay type: cell-based; details: HepG2, 24 h
Summary of the method: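 Treated HepG2 lysates (24 h exposure, RIPA buffer with protease inhibitors, BCA-normalised) were denatured at 100 °C for 5 min and run on 10–15% SDS-PAGE, then transferred to PVDF. Membranes were blocked in 5% milk, with primary antibody overnight at 4 °C and HRP secondary for 1 h at room temperature, and developed by ECL. Band intensity was normalised to β-actin; mean ± SD of three separate experiments.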

HDAC1 = HDAC1 (Homo sapiens, UniProt Q13547); assay: HDAC inhibitory assay, HDAC1; assay type: biochemical
Sequence of HDAC1 (Q13547 whole entry): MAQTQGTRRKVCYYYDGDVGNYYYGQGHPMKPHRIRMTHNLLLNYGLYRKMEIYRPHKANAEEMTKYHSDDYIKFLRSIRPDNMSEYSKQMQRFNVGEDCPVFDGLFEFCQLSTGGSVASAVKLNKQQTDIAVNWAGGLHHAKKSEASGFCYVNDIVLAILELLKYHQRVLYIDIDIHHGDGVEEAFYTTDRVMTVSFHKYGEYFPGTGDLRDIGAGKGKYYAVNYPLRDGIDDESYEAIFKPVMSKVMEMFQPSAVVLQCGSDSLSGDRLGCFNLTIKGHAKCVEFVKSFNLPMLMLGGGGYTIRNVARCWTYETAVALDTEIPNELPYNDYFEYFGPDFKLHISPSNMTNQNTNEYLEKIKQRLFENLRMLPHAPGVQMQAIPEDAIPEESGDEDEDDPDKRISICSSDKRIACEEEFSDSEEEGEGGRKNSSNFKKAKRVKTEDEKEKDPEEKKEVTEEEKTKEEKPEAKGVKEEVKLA

HepG2 cells [4] = assay: Annexin V-FITC/PI apoptosis analysis; assay type: cell-based; details: 48 h
HepG2 cells [5] = assay: Colony formation assay; assay type: cell-based; details: HepG2, 14 days
Summary of the method: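 HepG2 cells were plated at 1000 per well in 6-well plates. After 24 h they were treated with a range of concentrations, with the medium refreshed every other day, and kept in fresh medium for 10–14 days. Colonies were fixed in methanol for 15 min, stained with 0.5% crystal violet for 15 min, photographed and counted manually.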

HepG2 xenografts = assay: HepG2 xenograft model; assay type: in vivo, BALB/c nude mice
Summary of the method: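 Male BALB/c nude mice, 5–6 weeks old, were housed under SPF conditions (25 °C, 65% humidity, 12-h light/dark). They were implanted subcutaneously with 1 × 10^6 HepG2 cells. […] Excised tumors were immunostained for Ac-H3, Ac-H4, cleaved caspase-3, GSDME-N and Ki67, then image-scored over 5 fields.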

γH2AX = γH2AX immunofluorescence assay; assay type: cell-based; details: HepG2, 24 h, in comparison to SAHA
Summary of the method: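 HepG2 cells were grown on coverslips at 1 × 10^5 per well and treated over a concentration range for 24 h. Cells were fixed in 4% formaldehyde, then blocked and permeabilised in PBS-BSA with 0.3% Triton X-100 for 15 min at room temperature. Anti-γH2AX was applied overnight at 4 °C, then goat anti-rabbit IgG (1:500) for 30 min at room temperature. Nuclei were counterstained with DAPI and imaged by confocal microscopy.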

SMILES	HDAC6 inhibitory activity relative to SAHA (HDAC6)	antiproliferative activity, times higher than SAHA (HepG2) [times]	GSDME N-terminal fragment level (GSDME-N, Cl-caspase3)	levels of active caspase-3 (GSDME-N, Cl-caspase3)	ROS levels (HepG2 cells [1])	G2/M (HepG2 cells [2]) [%]	S (HepG2 cells [2]) [%]	G0/G1 (HepG2 cells [2]) [%]	levels of CDK4 and Cyclin D1 (CDK4 and Cyclin D1)	LDH release (HepG2 cells [3])	level of acetyl-H3 and H4 (acetylated H3/H4)	expression of Cl-PARP, Cl-caspase 3 (Cl-PARP, Cl-caspase 3)	HDAC1 inhibitory activity relative to SAHA (HDAC1)	apoptosis of HepG2 cells (HepG2 cells [4]; 0.2 µM) [%]	apoptosis of HepG2 cells (HepG2 cells [4]; 0.5 µM) [%]	colony formation (HepG2 cells [5])	tumor growth inhibition (HepG2 xenografts; 10 mg/kg, ip, every two days, three weeks)	Ac-H3/H4, Cl-caspase3 and GSDME-N in tumor tissues (HepG2 xenografts; IHC at end of treatment)	Ki67 immunostaining of tumor tissues (HepG2 xenografts; IHC at end of treatment)	nuclear γH2AX levels (γH2AX)
COc1ccc(N(Cc2csc(-c3ccccc3)n2)C(=O)CCCCCC(=O)NO)cc1 [Compound 15a, N^1-hydroxy-N^7-(4-methoxyphenyl)-N^7-((2-phenyl-4-thiazolyl)methyl)heptanediamide]	eightfold better	~25	elevated levels of the N-terminal fragment of gasdermin E (GSDME)	elevated	dose-dependently increased	22.85	13.72	61.42	significantly reduced the levels of CDK4 and Cyclin D1 in a dose-dependent manner	markedly increased	increased the level of acetyl-H3 and H4 in a dose-dependent manner	upregulate the expression of Cl-PARP, Cl-caspase 3 in a dose-dependent manner	tenfold better	28.2	46.5	suppress the formation of colonies in a dose-dependent manner	superior inhibition observed at 10 mg/kg compared to that of SAHA	induced the increase of Ac- H3/H4	dose-dependent reduction in Ki67 immunostaining	induce γH2AX expression at a much lower concentration range
COc1ccc(N(Cc2csc(-c3ccc(C)cc3)n2)C(=O)CCCCCC(=O)NO)cc1 [Compound 15d, N^1-hydroxy-N^7-(4-methoxyphenyl)-N^7-((2-(4-tolyl)-4-thiazolyl)methyl)heptanediamide]	eightfold better	~15	elevated levels of the N-terminal fragment of gasdermin E (GSDME)	elevated	dose-dependently increased	24.34	18.3	57.36	significantly reduced the levels of CDK4 and Cyclin D1 in a dose-dependent manner	markedly increased	increased the level of acetyl-H3 and H4 in a dose-dependent manner	upregulate the expression of Cl-PARP, Cl-caspase 3 in a dose-dependent manner	tenfold better	30	41.9	suppress the formation of colonies in a dose-dependent manner	–	–	–	induce γH2AX expression at a much lower concentration range
